Measured values: ChEMBL document CHEMBL3616399, “Design, synthesis, and structure-activity relationship studies of novel thienopyrrolidone derivatives with strong antifungal activity against Aspergillus fumigates” (Eur J Med Chem, 2015)
≈ marks a conversion by molar mass, not a printed value.

What was measured:
Type in all cases: functional
Cryptococcus neoformans = test: Antifungal activity against Cryptococcus neoformans 32609 after 72 hrs by serial dilution method; conditions: Cryptococcus neoformans, 32609, 72 h
In short: (§1)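 MIC by broth serial dilution per NCCLS/CLSI (M27-A3 yeasts, M38-A2 filamentous) in 96-well plates; ATCC strains plus clinical isolates; C. parapsilosis 22019 run as quality-control strain in every assay. Compounds dissolved in DMSO, serially diluted in growth medium; incubation 35 °C; MIC read at 24 h (Candida), 48 h (A. fumigatus), 72 h (C. neoformans).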

Candida albicans [1] = test: Antifungal activity against Candida albicans Y0109 after 24 hrs by serial dilution method; conditions: Y0109, 24 h; in short: as §1
Candida parapsilosis = test: Antifungal activity against Candida parapsilosis 22019 after 24 hrs by serial dilution method; conditions: Lodderomyces parapsilosis, 22019, 24 h; in short: as §1
Nakaseomyces glabratus = test: Antifungal activity against Candida glabrata 537 after 24 hrs by serial dilution method; conditions: Nakaseomyces glabratus, 537, 24 h; in short: as §1
Aspergillus fumigatus = test: Antifungal activity against Aspergillus fumigatus 7544 after 48 hrs by serial dilution method; conditions: Aspergillus fumigatus, 7544, 48 h; in short: as §1
Candida albicans [2] = test: Antifungal activity against Candida albicans SC5314 after 24 hrs by serial dilution method; conditions: SC5314, 24 h; in short: as §1

| Structure (SMILES) | MIC (Cryptococcus neoformans) | MIC (Candida albicans [1]) | MIC (Candida parapsilosis) | MIC (Nakaseomyces glabratus) | MIC (Aspergillus fumigatus) | MIC (Candida albicans [2]) |
| --- | --- | --- | --- | --- | --- | --- |
| COc1cccc(-c2cc3c(s2)C(=O)N([C@H](C)[C@](O)(Cn2cncn2)c2ccc(F)cc2F)C3)c1 | 0.25 µg/mL (≈ 0.503 µM) | 0.0625 µg/mL (≈ 0.126 µM) | 0.125 µg/mL (≈ 0.252 µM) | 0.125 µg/mL (≈ 0.252 µM) | 8 µg/mL (≈ 16.1 µM) | 0.0625 µg/mL (≈ 0.126 µM) |
| C[C@@H](N1Cc2cc(-c3ccc(Cl)cc3)sc2C1=O)[C@](O)(Cn1cncn1)c1ccc(F)cc1F | 0.0625 µg/mL (≈ 0.125 µM) | 0.0156 µg/mL (≈ 0.0311 µM) | 0.0625 µg/mL (≈ 0.125 µM) | 0.0625 µg/mL (≈ 0.125 µM) | 8 µg/mL (≈ 16 µM) | 0.0156 µg/mL (≈ 0.0311 µM) |
| C[C@@H](N1Cc2cc(-c3cccc(Cl)c3)sc2C1=O)[C@](O)(Cn1cncn1)c1ccc(F)cc1F | 0.125 µg/mL (≈ 0.25 µM) | 0.0625 µg/mL (≈ 0.125 µM) | 0.0625 µg/mL (≈ 0.125 µM) | 0.125 µg/mL (≈ 0.25 µM) | 8 µg/mL (≈ 16 µM) | 0.0156 µg/mL (≈ 0.0311 µM) |
| C[C@@H](N1Cc2cc(-c3ccc(F)cc3)sc2C1=O)[C@](O)(Cn1cncn1)c1ccc(F)cc1F | 0.0625 µg/mL (≈ 0.129 µM) | 0.0312 µg/mL (≈ 0.0645 µM) | 0.0612 µg/mL (≈ 0.126 µM) | 0.125 µg/mL (≈ 0.258 µM) | 4 µg/mL (≈ 8.26 µM) | 0.0156 µg/mL (≈ 0.0322 µM) |
| C[C@@H](N1Cc2cc(-c3cccc(F)c3)sc2C1=O)[C@](O)(Cn1cncn1)c1ccc(F)cc1F | 0.0625 µg/mL (≈ 0.129 µM) | 0.0625 µg/mL (≈ 0.129 µM) | 0.125 µg/mL (≈ 0.258 µM) | 0.125 µg/mL (≈ 0.258 µM) | 4 µg/mL (≈ 8.26 µM) | 0.0156 µg/mL (≈ 0.0322 µM) |
| C[C@@H](N1Cc2cc(-c3ccc(C#N)cc3)sc2C1=O)[C@](O)(Cn1cncn1)c1ccc(F)cc1F | 0.0156 µg/mL (≈ 0.0317 µM) | 0.0156 µg/mL (≈ 0.0317 µM) | 0.0156 µg/mL (≈ 0.0317 µM) | 0.125 µg/mL (≈ 0.254 µM) | 4 µg/mL (≈ 8.14 µM) | 0.0156 µg/mL (≈ 0.0317 µM) |
| C[C@@H](N1Cc2cc(-c3cccc(C#N)c3)sc2C1=O)[C@](O)(Cn1cncn1)c1ccc(F)cc1F | 0.125 µg/mL (≈ 0.254 µM) | 0.0625 µg/mL (≈ 0.127 µM) | 0.125 µg/mL (≈ 0.254 µM) | 0.125 µg/mL (≈ 0.254 µM) | 4 µg/mL (≈ 8.14 µM) | 0.0625 µg/mL (≈ 0.127 µM) |
| C[C@@H](N1Cc2cc(-c3ccncc3)sc2C1=O)[C@](O)(Cn1cncn1)c1ccc(F)cc1F | 0.0156 µg/mL (≈ 0.0334 µM) | 0.0312 µg/mL (≈ 0.0668 µM) | 0.0312 µg/mL (≈ 0.0668 µM) | 0.0625 µg/mL (≈ 0.134 µM) | 1 µg/mL (≈ 2.14 µM) | 0.0156 µg/mL (≈ 0.0334 µM) |
| C[C@@H](N1Cc2cc(-c3cccnc3)sc2C1=O)[C@](O)(Cn1cncn1)c1ccc(F)cc1F | 0.0312 µg/mL (≈ 0.0668 µM) | 0.0156 µg/mL (≈ 0.0334 µM) | 0.0312 µg/mL (≈ 0.0668 µM) | 0.125 µg/mL (≈ 0.267 µM) | 4 µg/mL (≈ 8.56 µM) | 0.0156 µg/mL (≈ 0.0334 µM) |
| C[C@@H](N1Cc2cc(-c3cncnc3)sc2C1=O)[C@](O)(Cn1cncn1)c1ccc(F)cc1F | 0.0312 µg/mL (≈ 0.0667 µM) | 0.0156 µg/mL (≈ 0.0333 µM) | 0.0625 µg/mL (≈ 0.133 µM) | 0.125 µg/mL (≈ 0.267 µM) | 4 µg/mL (≈ 8.54 µM) | 0.0312 µg/mL (≈ 0.0667 µM) |
| C[C@@H](N1Cc2cc(-c3ccc(C#N)nc3)sc2C1=O)[C@](O)(Cn1cncn1)c1ccc(F)cc1F | 0.125 µg/mL (≈ 0.254 µM) | 0.0312 µg/mL (≈ 0.0635 µM) | 0.125 µg/mL (≈ 0.254 µM) | 0.5 µg/mL (≈ 1.02 µM) | 8 µg/mL (≈ 16.2 µM) | 0.125 µg/mL (≈ 0.254 µM) |
| C[C@@H](N1Cc2cc(-c3cncc(C#N)c3)sc2C1=O)[C@](O)(Cn1cncn1)c1ccc(F)cc1F | 0.0312 µg/mL (≈ 0.0635 µM) | 0.0312 µg/mL (≈ 0.0635 µM) | 0.0156 µg/mL (≈ 0.0317 µM) | 0.125 µg/mL (≈ 0.254 µM) | 4 µg/mL (≈ 8.12 µM) | 0.0156 µg/mL (≈ 0.0317 µM) |
| COc1ccc(-c2cc3c(s2)C(=O)N([C@H](C)[C@](O)(Cn2cncn2)c2ccc(F)cc2F)C3)cn1 | 0.0312 µg/mL (≈ 0.0628 µM) | 0.0312 µg/mL (≈ 0.0628 µM) | 0.0312 µg/mL (≈ 0.0628 µM) | 0.125 µg/mL (≈ 0.251 µM) | 8 µg/mL (≈ 16.1 µM) | 0.0156 µg/mL (≈ 0.0314 µM) |
| C[C@@H](N1Cc2cc(-c3ccc(F)nc3)sc2C1=O)[C@](O)(Cn1cncn1)c1ccc(F)cc1F | 0.25 µg/mL (≈ 0.515 µM) | 0.25 µg/mL (≈ 0.515 µM) | 0.25 µg/mL (≈ 0.515 µM) | 1 µg/mL (≈ 2.06 µM) | 8 µg/mL (≈ 16.5 µM) | 0.125 µg/mL (≈ 0.257 µM) |
| C[C@@H](N1Cc2cc(-c3cncc(F)c3)sc2C1=O)[C@](O)(Cn1cncn1)c1ccc(F)cc1F | 0.0312 µg/mL (≈ 0.0644 µM) | 0.0312 µg/mL (≈ 0.0644 µM) | 0.0312 µg/mL (≈ 0.0644 µM) | 0.25 µg/mL (≈ 0.515 µM) | 4 µg/mL (≈ 8.24 µM) | 0.0312 µg/mL (≈ 0.0644 µM) |
| COc1ncc(-c2cc3c(s2)C(=O)N([C@H](C)[C@](O)(Cn2cncn2)c2ccc(F)cc2F)C3)cn1 | 0.0625 µg/mL (≈ 0.125 µM) | 0.0625 µg/mL (≈ 0.125 µM) | 0.0625 µg/mL (≈ 0.125 µM) | 0.25 µg/mL (≈ 0.501 µM) | 4 µg/mL (≈ 8.02 µM) | 0.0625 µg/mL (≈ 0.125 µM) |
| C[C@@H](n1cnc2cc(Cl)ccc2c1=O)[C@](O)(Cn1cncn1)c1ccc(F)cc1F [ALBACONAZOLE] | 0.0078 µg/mL (≈ 0.0181 µM) | 0.0156 µg/mL (≈ 0.0361 µM) | 0.0156 µg/mL (≈ 0.0361 µM) | 0.0156 µg/mL (≈ 0.0361 µM) | 0.25 µg/mL (≈ 0.579 µM) | 0.0078 µg/mL (≈ 0.0181 µM) |
| OC(Cn1cncn1)(Cn1cncn1)c1ccc(F)cc1F [FLUCONAZOLE] | 4 µg/mL (≈ 13.1 µM) | 0.25 µg/mL (≈ 0.816 µM) | 1 µg/mL (≈ 3.27 µM) | 1 µg/mL (≈ 3.27 µM) | > 64 µg/mL | 0.25 µg/mL (≈ 0.816 µM) |
| C[C@@H](c1ncncc1F)[C@](O)(Cn1cncn1)c1ccc(F)cc1F [VORICONAZOLE] | 0.0156 µg/mL (≈ 0.0447 µM) | 0.0156 µg/mL (≈ 0.0447 µM) | 0.0156 µg/mL (≈ 0.0447 µM) | 0.0156 µg/mL (≈ 0.0447 µM) | 0.25 µg/mL (≈ 0.716 µM) | 0.0156 µg/mL (≈ 0.0447 µM) |
